Assay results reported in ChEMBL document CHEMBL4033800, “Further Developments of the Phenyl-Pyrrolyl Pentane Series of Nonsteroidal Vitamin D Receptor Modulators as Anticancer Agents” (J Med Chem, 2018).
Calls of active or inactive are those of the source. No cut-off for these calls is given here.

Legend:
[1] = AUC in Sprague-Dawley rat at 20 mg/kg, ip measured up to 48 hrs post administration by HPLC analysis; type: ADME, organism-based; set-up: time < 48 hr, dose 20 mg/kg, route intraperitoneal; settings: in vivo
Procedure, shortened: (§1)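 Male Sprague-Dawley rats (180−220 g), 4 per group, dosed at 5 mg/kg i.v., 20 mg/kg i.p. or 20 mg/kg p.o. Parameters given as mean ± SD (n = 4).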

Mus musculus [2] = test: Hypercalcemic effect in ICR mouse at 0.5 to 5 mg/kg/day, ip administered for 7 days measured on day 8 post-dose by MTB-based assay relative to control; type: ADME, organism-based; settings: in vivo, 168 h
Procedure, shortened: (§2)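 Mice were dosed i.p. over a 7-day period and serum calcium was then measured. Each dose level was compared with a vehicle-treated control group (saline cited as the comparator). Data are mean ± SEM, n = 6 per group. Significance versus vehicle was reported at p < 0.05, 0.01 and 0.001.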

MCF7 [3] = test: Antiproliferative activity against human MCF7 cells after 48 hrs by MTT assay; type: functional, cell-based; settings: MCF7, 48 h
[4] = Half life in Sprague-Dawley rat at 20 mg/kg, po by HPLC analysis; type: ADME, organism-based; settings: in vivo; procedure, shortened: as §1
HepG2 = test: Antiproliferative activity against human HepG2 cells after 48 hrs by MTT assay; type: functional, cell-based; settings: HepG2, 48 h
MCF7 [5] = test: Induction of cell cycle arrest in human MCF7 cells assessed as upregulation of p21 mRNA levels at 1 uM after 24 hrs by RT-qPCR analysis; type: functional, cell-based
Procedure, shortened: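 p21 and p27 mRNA levels were measured by real-time quantitative PCR in MCF7 cells treated at 1 µM for 24 h.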

MCF7 [6] = test: Induction of cell cycle arrest in human MCF7 cells assessed as accumulation at S phase at 1 uM after 24 hrs by propidium iodide-staining based flow cytometry (reference value: 31.55%); type: functional
MCF7 [7] = test: Antitumor activity against human MCF7 cells xenografted in BALB/c nude mouse assessed as reduction in tumor cell proliferation at 10 mg/kg, ip administered every other day by Ki-67 staining based microscopic analysis; type: functional, organism-based
Procedure, shortened: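 MCF7 orthotopic tumors from nude mice given 10 mg/kg i.p. were sectioned and immunostained for Ki-67. Ki-67-positive area was scored as a percentage of total nuclear area per field (n=10 fields, 400×) and normalized to the calcitriol group.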

MCF7 [8] = test: Induction of apoptosis in human MCF7 cells assessed as early apoptotic cells at 1 uM after 24 hrs by Annexin V-FITC/propidium iodide-staining based flow cytometry (reference value: 1.74%); type: functional
MCF7 [9] = test: Induction of apoptosis in human MCF7 cells xenografted in BALB/c nude mouse at 10 mg/kg, ip administered every other day by TUNEL assay; type: functional, organism-based
Procedure, shortened: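 Apoptosis in MCF7 orthotopic tumor sections from nude mice given 10 mg/kg i.p. was scored by TUNEL staining.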

Mus musculus [10] = test: Hypercalcemic effect in ICR mouse at 30 mg/kg/day, ip administered for 7 days measured on day 8 post-dose by MTB-based assay relative to control; type: ADME, organism-based; settings: in vivo, 168 h; procedure, shortened: as §2
[11] = Drug metabolism in human MCF7 cells at 1 uM after 24 hrs by HPLC analysis; type: ADME, cell-based; settings: read-out: Drug metabolism
Procedure, shortened: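 MCF7 cells were incubated 24 h with 1 µM compound, alongside a medium-only incubation without cells. Mixtures were extracted with chloroform/methanol (3:1, v/v) and quantified by HPLC. Mean ± SEM, n = 3.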

## CCN(CC)CCCNC(=O)c1ccc(C(CC)(CC)c2ccc(OCCC(O)(CC)CC)c(C)c2)n1CC
[1]
  AUC at 48 h: 30.5 µg·h/mL
Mus musculus [2]
  Activity: Non-Toxic
MCF7 [3]
  IC50: 0.057 µM
[4]
  half-life: 6.82 h
HepG2
  IC50: 0.15 µM
MCF7 [5]
  Activity: Active
MCF7 [6]
  Activity: 25.13%
MCF7 [7]
  Activity: Active
MCF7 [8]
  Activity: 9.59%
MCF7 [9]
  Activity: Active

## CCn1c(C(=O)NCCCN2CCOCC2)ccc1C(CC)(CC)c1ccc(OCCC(O)(CC)CC)c(C)c1
[1]
  AUC at 48 h: 25.9 µg·h/mL
Mus musculus [2]
  Activity: Non-Toxic
MCF7 [3]
  IC50: 0.26 µM
[4]
  half-life: 11.3 h
Mus musculus [10]
  Activity: Toxic
HepG2
  IC50: 1.76 µM
MCF7 [5]
  Activity: Active
MCF7 [6]
  Activity: 22.62%
MCF7 [7]
  Activity: Active
[11]
  metabolised at 24 h, 1 µM: 6%
MCF7 [8]
  Activity: 9.72%
MCF7 [9]
  Activity: Active
